High-throughput results as filed in PubChem.
Lung fibro prol – blocks proliferation of human lung fibroblasts. viability, % at 10 µM. AID 719. LL 47 human lung fibroblast viability, ATP luminescence; hits give low values. 85,000 tested, 1.1% active;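 active = viability at or below 50% in the single dose screen; inactive = viability above 50%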;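 note: compound exposure lasted 72 h before the ATP readout; 100% = median luminescence of untreated cell-only wells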
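Times – overnight cell rest, 72 h compound treatment at 37 °C · Test system – human lung fibroblast line LL 47, low passage · Amount – 1,150 cells in each well · Controls – cell-only wells, no compound · Doses – 0.1% DMSO in all compound wells · Measured by – CellTiter-Glo luminescence · Buffer or medium – IMEM plus 15% FBS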
HCT116 PTEN-null – suppresses growth of cells with PTEN deletion | AID 827 | viability, % at 10 µM | 140,000 tested, 1.2% active | HCT116 PTEN-null viability, CellTiter-Glo, 60 h; hits give low values;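 active = viability at or below a set limit, 4 SD under the median of all tested compounds, cut at about 3.7% in these data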;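 note: PTEN knockout HCT116 line with beta catenin targeted HCT116 as companion control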
Cav32 inh – human Cav3.2 channel inhibition, primary screen. B-score at 10 µM. 100,000 tested, 4% active. Cav3.2-expressing cells, Fluo-4 calcium fluorescence FDSS; hits give low values. O95180;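 active = single-dose well whose peak fluorescence ratio is a statistical outlier from its plate by either plate-standardised score or position-corrected B-score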
H69AR inhibit – blocks growth of human H69AR lung tumor cells; H69AR lung tumor viability, ATP luminescence, 72 h; hits give low values; viability, % at 10 µM; 85,000 tested, 6% active;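 active = viability at or below 40%; inactive = viability above 40%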;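 note: multidrug resistant small cell line overexpressing MRP-1 efflux transporter; 100% = mean luminescence of untreated control wells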
HCT116 bCat-KO – beta-catenin-lacking colon tumor cell growth suppression. HCT116 beta-catenin knockout viability, CellTiter-Glo, 60 h; hits give low values. viability, % at 10 µM. 140,000 tested, 1.5% active. AID 818;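 active = viability at or under a set limit, the compound median less 4 SD, cut at about 6% in these data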;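 note: 0% = Hyamine 1622 control at 20 µM and 100% = untreated cell control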
HUVEC inhibit – blocks proliferation of human endothelial cells; HUVEC proliferation, CellTiter-Glo luminescence, 72 h; hits give low values; viability, % at 10 µM (by protocol); 86,000 tested, 1.1% active; AID 648;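 active = viability at or below 30%; inactive = viability above 30%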;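 note: 100% = median luminescence of DMSO-only cell control wells on each plate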
Starred values were filed as active, the others as inactive; / = not tested or not shown. Shown are actives, neighbours in structure and some others; about 7.1% of the full set was active somewhere.

SMILES	Lung fibro prol	HCT116 PTEN-null	Cav32 inh	H69AR inhibit	HCT116 bCat-KO	HUVEC inhibit
CCCCCc1nc2ccccc2c(=O)n1-c1ccccc1[N+](=O)[O-]	/	72	/	/	80	/
COC(=O)C1=C(c2cc3ccccc3o2)C[C@@H]2CC[C@H]1N2C(=O)NCc1ccc(F)cc1	/	/	-2.3	/	/	/
C/C=C(\C)C(=O)OC1C(C)=C2C(C1OC(=O)CCCCC)C(C)(OC(C)=O)CC(OC(=O)CCC)C1(O)C2OC(=O)C1(C)O (stereo not drawn)	/	/	4.3*	/	/	/
CCC(C)(C)n1nnnc1CN1CCC(n2c(C)nc3cc(C(F)(F)F)ccc32)CC1	95	77	4*	74	81	97
COC(=O)[C@@H]1[C@@H](C(=O)OC)C2(c3ccccc3-c3ccccc32)N(c2ccc(Cl)cc2)N1C#N	3.3*	1.2*	-0.87	0.7*	0.8*	2.7*
CCc1cc2c(s1)NC(=O)CN=C2c1cccs1	91	87	-0.63	23*	88	79
COC(=O)C1=C(c2cc3ccccc3o2)C[C@@H]2CC[C@H]1N2C(=O)NCc1cccc2ccccc12	/	/	-3.6*	/	/	/
N=C(N)c1c(O)n(C2CCCCC2)c(=O)n(C2CCCCC2)c1=O	31*	13	0.18	1.1*	30	2.5*
C=C(C)[C@@]12OC3(c4ccccc4)O[C@@H]1C1[C@@H]4O[C@]4(CO)[C@@H](O)[C@]4(O)C(=O)C(C)=C[C@H]4[C@@]1(O3)[C@H](C)[C@H]2OC(=O)/C=C/C=C/c1ccccc1 (stereo partly drawn)	/	/	-4.4*	/	/	/
C=CCn1c(O)c(C(C)=NCc2cc(OC)cc(OC)c2)c(=O)[nH]c1=O	48*	32	0.18	38*	27	26*
O=C(CSC1c2ccccc2-c2ccccc21)N/N=C/c1ccccc1O	41*	12	-3.1	18*	9	27*
Cc1cccc(C2=NCC(=O)N(CC(=O)NCc3ccco3)c3sc4c(c32)CCCC4)c1	93	68	-3.9*	49	80	88
Cc1ccc(-n2c(O)c(C=NCc3cccnc3)c(=O)[nH]c2=O)cc1C	95	107	-0.14	89	99	86
COC[C@]12CN(C)C3C4[C@H](OC)[C@H]1C3([C@@H](OC)C[C@H]2O)[C@@H]1C[C@@]2(O)[C@H](OC(=O)c3ccccc3)[C@@H]1[C@]4(OC(C)=O)[C@@H](O)[C@@H]2OC	/	/	-0.26	/	/	/
C=CCn1c(O)c(C(C)=NCc2cccnc2)c(=O)[nH]c1=O	95	105	0.69	86	107	85
CN1C2CCC1/C(=C/c1ccccn1)C(=O)/C2=C\c1ccccn1	/	1.8*	/	/	1.8*	/
COC(=O)C[C@]1(C(=O)OC)CN(C#N)N(c2ccc(Cl)cc2)C12c1ccccc1-c1ccccc12	5.2*	1.2*	-1.8	0.6*	0.4*	2.4*
COc1ccc(CCNC(=O)c2c(N)n(CCN3CCOCC3)c3nc4ccccc4nc23)cc1	79	0.3*	0.67	22*	0.4*	54
CC(/C=N/NC(=O)c1n[nH]c2c1CCC2)=C\c1ccccc1	46*	15	-2.7	23*	14	36
Cc1ccc(CN2C(=O)NC(=O)C3(Cc4c(nc5ccccn5c4=O)N4CCCCCC43)C2=O)cc1 (stereo not drawn)	100	55	-1.4	39*	74	88
CC[C@@H]1C=CC=CC[C@H](C)[C@@H](O)[C@@H](C)C(=O)[C@H](C)[C@@H](O)[C@H](C)C(=O)[C@H](C)[C@@H](O)[C@H](C)C=CC(=O)O[C@H]2[C@@H](C)[C@@H](CC1)O[C@@]1(CC[C@@H](C)[C@@H](C[C@H](C)O)O1)[C@@H]2C	/	/	-0.13	/	/	/
Cc1cccc(N/N=C(\C(N)=O)C2=NC(C)(C)Cc3ccccc32)c1	/	59	/	/	64	/
Nc1c(C(=O)NCCc2ccccc2)c2nc3ccccc3nc2n1CCN1CCOCC1	92	1.9*	-0.37	1.6*	1.7*	55
CCC(=NCCO)c1c(O)n(C2CCCCC2)c(=O)[nH]c1=O	89	109	0.043	/	101	99
Cc1ccc(-n2c(O)c(C=Nc3ccccc3N)c(=O)[nH]c2=O)cc1C	110	73	/	13*	78	99
SMILES	Lung fibro prol	HCT116 PTEN-null	Cav32 inh	H69AR inhibit	HCT116 bCat-KO	HUVEC inhibit
FC(F)(F)c1ccc2c(c1)N(CCCN1CCN(CCCl)CC1)c1ccccc1S2	89	56	-0.77	1.4*	68	37
CN1C(=O)C(=Cc2ccccc2Oc2ccc(Cl)c(F)c2)C(=O)N(C)C1=O	/	89	-4.8*	/	80	/
O=c1[nH]c(=O)n(CCC2=CCCCC2)c(O)c1C=NC1CCN(Cc2ccccc2)CC1	96	29	1.9	32*	39	96
CC[C@H]1CN2CC[C@@]3(C(=O)Nc4ccccc43)[C@@H]2C[C@@H]1/C(=C\OC)C(=O)OC	/	/	0.058	/	/	/
O=c1[nH]c(=O)n(CCC2=CCCCC2)c(O)c1/C=N/Nc1ccccc1	/	81	/	/	86	/
CCOC(=O)[C@@]12C(=O)C(=O)N[C@]1(c1ccccc1)C1OCCCC12 (stereo partly drawn)	/	96	/	/	94	/
CC(=NCCN1CCOCC1)c1c(O)n(C2CCCCC2)c(=O)[nH]c1=O	103	110	1.8	82	103	109
O=C(NC1CCCCC1)[C@@H]1CC=C[C@@H]2CCN(Cc3ccccc3)C(=O)[C@@H]21	/	/	-0.092	/	/	/
COC(=O)C1=C(c2cccc(OC)c2OC)C[C@@H]2CC[C@H]1N2C(=O)NCCS(C)=O (stereo partly drawn)	/	/	-0.61	/	/	/
CCC(=NCc1ccc2c(c1)OCO2)c1c(O)n(C2CCCCC2)c(=O)[nH]c1=O	107	62	-5.8*	51	54	64
CCN1C[C@]2(COC)CC[C@H](O)[C@@]34C5C[C@H]6[C@H](O)C5[C@](O)(C[C@H]6OC)[C@@H]([C@H](OC)C23)[C@@H]14 (stereo partly drawn)	/	/	0.88	/	/	/
Fc1ccc(Cn2nnnc2C(c2ccc(F)cc2)N2CC=C(c3ccc(F)cc3)CC2)cc1 (stereo not drawn)	/	64	/	/	64	/
O=c1c(C=NCc2cccs2)c(O)n(C2CCCCC2)c(=O)n1C1CCCCC1	86	104	-4.4*	84	110	97
c1ccc(-c2[nH]c(-c3ccccc3)[n+](CC3CO3)c2-c2ccccc2)cc1 (stereo not drawn)	/	57	/	/	56	/
CN(C)C1(c2nnnn2CCOC(=O)Nc2ccc(Cl)cc2)CCCCC1	92	70	-3*	57	71	108
CCCCCCn1c(O)c(C=NC2CCN(Cc3ccccc3)CC2)c(=O)[nH]c1=O	97	38	-3.3*	66	44	93
CS(=O)(=O)c1ccc(C2=C(c3ccccc3)C(=O)OC2)cc1	/	/	0.43	/	/	/
CCCCCc1nc2c(c(=O)c3ccccc3n2C)c(=O)n1C1CCCCCC1	/	1.6*	/	/	1.5*	/
CC(C)(C)P(=O)(c1ccncc1)N1CCCC1 (stereo not drawn)	98	95	0.69	111	100	91
